Source: PubChem BioAssay
In the library only some 3.1% were active in any assay of this set; here they are far more common.
ERAP1 HTS inh: human ERAP1 aminopeptidase inhibitors, primary screen, biochemical, single point, plate reader; inhibition, % at 10.7 µM; AID 652197, 2013; recombinant ERAP1, Leu-AMC fluorescence, 60 min; hit rate 0.15% among 340,000; Endoplasmic reticulum aminopeptidase 1 (Homo sapiens), Q9NZ08;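 active means mean replicate inhibition of at least 30%, or all replicates individually reaching that 30% level; inactive means mean below 30% and not every replicate reaching it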;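 further: 0% = neutral control wells and 100% = L-leucinethiol positive control wells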
S100A4 MyoIIA: inhibitors of S100A4-myosin IIA peptide binding, primary screen, biochemical, fluorescence polarization, TAMRA-MyoIIA peptide. inhibition, % at 10.7 µM. AID 652163, 2013. Protein S100-A4 (Homo sapiens), P26447. hit rate 0.14% among 360,000;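 active means mean inhibition of at least 70% across replicates, with every replicate also reaching that level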
Target sequence (P26447 whole entry, looked up): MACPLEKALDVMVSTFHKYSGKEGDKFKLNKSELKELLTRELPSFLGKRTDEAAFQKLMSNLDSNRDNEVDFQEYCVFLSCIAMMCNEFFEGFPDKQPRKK
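Material: S100A4 monomer protein / Buffer or medium: 50 mM HEPES pH 7.2, 10 mM CaCl2, 100 mM KCl / Times: 5 min incubation before reading / Benchmarks: neutral control DMSO, positive control TFP / Reagent: labelled myosin peptide probe, 5 nM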
CFTR F508del cor: F508del CFTR correction, initial screen, CFBE line, single point; CFBE cells, YFP halide quenching; stimulated with forskolin plus potentiator P3; % fluorescence drop versus neutral controls; activity (quench increase), % at 7.58 µM; hit rate 0.36% among 350,000;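 active means mean added fluorescence quench of at least 8% versus neutral control, with both replicates also reaching 8%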;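 further: cells transiently co-express mutant CFTR-F508del with the halide-sensitive YFP; corrector assay measuring rescue of mutant channel to the surface after 24 h compound exposure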
SIRT5 block: SIRT5 desuccinylase inhibitors, primary screen, biochemical, fluorescence imaging, single point, set 5 | Purified SirT5, succinyl-peptide AMC, trypsin-coupled fluorescence | inhibition, % at 15 µM | hit rate 1.1% among 330,000 | NAD-dependent protein deacylase sirtuin-5, mitochondrial (Homo sapiens), Q9NXA8; in the data active means inhibition above about 15%
Target sequence (Q9NXA8 whole entry, looked up): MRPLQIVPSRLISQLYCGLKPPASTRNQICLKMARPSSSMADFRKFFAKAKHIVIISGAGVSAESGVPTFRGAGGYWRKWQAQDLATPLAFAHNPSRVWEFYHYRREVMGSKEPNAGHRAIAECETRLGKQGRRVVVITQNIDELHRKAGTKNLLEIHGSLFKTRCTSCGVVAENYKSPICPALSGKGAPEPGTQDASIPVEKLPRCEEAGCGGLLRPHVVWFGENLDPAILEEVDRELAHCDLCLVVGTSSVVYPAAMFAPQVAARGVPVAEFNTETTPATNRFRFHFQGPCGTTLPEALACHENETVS
Ecoli rRNA inh: reduced GFP signal of wild-type E. coli, primary screen, bacterial rRNA inhibitor project, GFP/RFP fluorescence, OD600, single point; hit rate 1.6% among 350,000; GFP signal change (wild-type ribosome), % (no concentration beside the values); E. coli WT GFP vs humanized-ribosome RFP mutants, 24 h; hits give low values; DMSO median 0, no signal -100; AID 720706, 2013;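 active means significant combined selectivity score with lowered wild-type GFP, culture density cut under 30%, mutant RFP and density less affected; inactive means any of these conditions unmet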
The depositor's hits bear a star; . = no result shown; ! = not confirmed by another sample.

SMILES	ERAP1 HTS inh	S100A4 MyoIIA	CFTR F508del cor	SIRT5 block	Ecoli rRNA inh
O=[N+]([O-])c1ccc(N2CCCCC2)nc1N1CCCCC1	1	4	-1	6	-40*
Cc1ccccc1S(=O)(=O)N1CCCCN2[C@H](CO)[C@@H](c3ccc(-c4ccccc4)cc3)[C@H]2C1	-1	-2	-3	19*	.
COc1ccc(C(C#N)=C2C=C(Cl)C(=NO)C=C2Cl)cc1	0	-1	0	-2	-19*
CC(=O)c1ccc2c(c1)N(CCCN(C)C)c1ccccc1S2	3	11	-16	-3	.
CN(c1ccccc1)c1ccc(/C=C(/CCC(=O)O)c2nc3ccccc3s2)cc1[N+](=O)[O-]	0	-4	0	18*	-33
O=C(Nc1cc(Br)ccc1O)C1CC(c2c(F)cccc2Cl)=NO1 (stereo unspecified)	0	-5	.	9	-36*
N#Cc1ccc(OCC(=O)N2CCN(S(=O)(=O)c3cccc(Cl)c3)CC2)cc1	5	2	-2	4	.
COc1ccccc1-c1ccc2c(c1)O[C@H](CN(C)S(=O)(=O)c1ccccc1)[C@H](C)CN([C@H](C)CO)S2(=O)=O	6	0	-2	2	1
C[C@H](CO)N1C[C@H](C)[C@@H](CN(C)C(=O)CN(C)C)Oc2cc(C#CC3CC3)ccc2S1(=O)=O	-3	25	0	-2	13
CC(C)c1ccc(NC2CCCN(C(=O)CCN3CCCC3=O)C2)cc1 (stereo unspecified)	-1	-4	3	0	5
C=CCOc1c(Br)cc(CNn2c(C)n[nH]c2=S)cc1OCC	3	-4	-1	0	-31*
C[C@H]1CN([C@@H](C)CO)C(=O)c2c(c3ccccc3n2C)-c2ccccc2CO[C@H]1CN(C)S(=O)(=O)c1ccc(F)cc1	-1	-3	-3	21*	1
Cc1noc(C)c1S(=O)(=O)N(C)C[C@H]1Oc2ccc(NS(=O)(=O)c3ccc(F)cc3)cc2CC(=O)N([C@@H](C)CO)C[C@@H]1C	-1	7	-2	-1	1
O=C(C[C@@H]1C[C@H]2c3cc(NC(=O)c4cccnc4)ccc3O[C@H]2[C@@H](CO)O1)NC1CCCC1	-12	-7	2	-2	0
C[C@@H]1CN([C@H](C)CO)C(=O)Cc2cc(NC(=O)CCCCCC(=O)Nc3ccccc3N)ccc2O[C@H]1CN(C)Cc1ccc(Oc2ccccc2)cc1	2	0	-3	15*	-5
COC(=O)[C@@]1(Sc2ccc(C)cc2)CC(=O)N[C@@H]1c1ccccc1	.	0	-1	-2	-14
COc1ccccc1Cc1c(-c2cccc(Br)c2)nc2c(C)cc(Br)cn12	.	-6	4	19*	-18
C[C@@H]1CN([C@H](C)CO)S(=O)(=O)c2ccc(Br)cc2O[C@H]1CN(C)C(=O)CN(C)C	0	3	-1	-1	1
Cc1ccc2nc(-c3cccc(Br)c3)c(Cc3ccccc3)n2c1	0	-2	1	0	-1
CCn1c(C)[n+](CC)c2ccc(S(=O)(=O)N(C)C)cc21	39*	1	-2	-2	24
C[C@H](CO)N1C[C@H](C)[C@H](CN(C)Cc2ccc(C(=O)Nc3ccccc3N)cc2)Oc2ccc(NC(=O)Cc3cn(C)c4ccccc34)cc2C1=O	-1	-31	0	23*	.
O=C(N/N=C\c1ccc([N+](=O)[O-])o1)c1cncc(Br)c1	.	-1	-1	21*	17
CCc1nc2ccccc2c(=O)n1NC(=O)c1c(O)c2ccccc2n(CC)c1=O	5	-7	-1	4	-30*
Cc1ccc(-c2cnc3c(c2)C(=O)N([C@@H](C)CO)C[C@@H](C)[C@@H](CN(C)CC2CC2)O3)cc1	-2	0	2	16*	9
O=C(C[C@@H]1CC[C@@H]2[C@H](COC[C@H](O)CN2C(=O)c2cccnc2)O1)NCc1ccc(Cl)cc1	-6	94*	1	10	4
SMILES	ERAP1 HTS inh	S100A4 MyoIIA	CFTR F508del cor	SIRT5 block	Ecoli rRNA inh
Cc1ccc(CC(=O)c2ccc(Cl)cc2)cc1	.	-1	-1	0	13
O=[N+]([O-])c1cccc(S(=O)(=O)Nc2nc3ccccc3nc2Nc2cccc(S(=O)(=O)N3CCCCC3)c2)c1	6	-12	.	25*	5
c1ccc2c(-c3csc(-c4ccncc4)n3)c[nH]c2c1	-2	-11	-9	-2	-27*
C(=N\N1CCN(Cc2cccc3ccccc23)CC1)/c1cccnc1	0	8	-4	-2	-30*
COC(=O)c1ccc2nc(-c3ccccc3)c(Cc3cccc(F)c3)n2c1	-1	2	3	1	-27
Cc1cc(C)c(S(=O)(=O)NCCOc2ccccc2)c(C)c1-n1cnnn1	4	14	-2	-4	-18*
O=C(C[C@H]1CC[C@@H]2[C@H](COC[C@H](O)CN2Cc2cocn2)O1)NCc1cccc(F)c1	3	-2	-2	7	0
Cc1noc(C)c1S(=O)(=O)Nc1ccc2c(c1)C(=O)N([C@@H](C)CO)C[C@H](C)[C@H](CN(C)S(=O)(=O)c1c(C)noc1C)O2	.	.	-1	.	-1
C[C@@H]1CCCCO[C@H](CN(C)C(=O)Nc2ccc3c(c2)OCO3)[C@@H](C)CN([C@H](C)CO)C(=O)c2cc(NC(=O)Nc3ccc(F)cc3)ccc2O1	-1	-3	1	2	1
COc1cc(C2Nc3ccccc3C(=O)N2NS(C)(=O)=O)c([N+](=O)[O-])cc1OC (stereo unspecified)	1	-4	0	-1	-8
O=C(CSc1ccsc1[N+](=O)[O-])NCc1ccccc1	0	104*	-2	2	-5
CSc1ccc(/C=C2\C(=N)N3N=C(CC(=O)N4CCOCC4)SC3=NC2=O)cc1	0	-4	2	-8	8
Cc1cc(Br)ccc1NC(=O)CN(C)C(=O)Cn1c(=O)cnc2ccccc21	38*	0	-1	0	5
COc1ccc(/C=N/n2c(-c3cc(C)[nH]n3)n[nH]c2=S)cc1	4	4	0	0	2
O=C(CCS(=O)(=O)c1ccccc1)Nc1ncc([N+](=O)[O-])s1	4	-3	0	1	-22*
CNC(=O)C[C@H]1CC[C@H]2[C@@H](COc3ccc(NC(=O)c4ccc(F)cc4)cc3C(=O)N2C)O1	0	-2	4	-2	0
O=C(/C=C/[C@H]1O[C@@H](n2cnc3c(NC(=O)c4ccccc4)ncnc32)[C@H](O)[C@@H]1O)NCc1cccc2ccccc12	-3	-6	-2	-4	-29*
C[C@H]1CCCCO[C@H](CN(C)Cc2ccc(C(=O)O)cc2)[C@@H](C)CN([C@@H](C)CO)C(=O)c2cc(NC(=O)Nc3ccccc3)ccc2O1	-6	-15	2	0	3
